From ChEMBL document CHEMBL4052815, “Amphiphilic Modulation of Glycosylated Antitumor Ether Lipids Results in a Potent Triamino Scaffold against Epithelial Cancer Cell Lines and BT474 Cancer Stem Cells” (J Med Chem, 2017)
Calls of active or inactive are those of the source. No cut-off for these calls is given here.

Experiments:
[1] = tested on: MDA-MB-231; test: Cytotoxicity against human MDA-MB-231 cells assessed as decrease in cell viability after 48 hrs by MTS assay; type: functional; conditions: MDA-MB-231, 48 h
Outline: (§1)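 Cells grown at 37 °C, 5% CO2, with 10% FBS and penicillin/streptomycin: MDA-MB-231, JIMT1 and DU145 in DMEM, PC3 in F12K, BT474 in Hybricare, MiaPaCa2 in DMEM plus 2.5% horse serum. Cells (7500–9000/well) were plated for 24 h, then exposed to 0–20 µM for 48 h. MTS was added for 1–4 h and OD490 read, blank-subtracted, relative to vehicle. CC50 was read from plots; mean ± SD, six independent determinations.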

[2] = tested on: PC-3; test: Cytotoxicity against human PC3 cells assessed as decrease in cell viability after 48 hrs by MTS assay; type: functional; conditions: PC-3, 48 h; outline: as §1
[3] = tested on: BT-474; test: Induction of disintegration of human BT474 cancer stem cell spheroids at 20 uM after 3 days by microscopic method; type: functional, cell-based
Outline: (§2)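 BT474 stem-cell spheroids (ALDH1-sorted, formed over 6 days in Mammocult on ultra-low adhesion plates) exposed to 0, 7.5 or 20 µM for 3 days. Integrity was judged by light microscopy at ×10 against untreated spheroid wells.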

[4] = tested on: BT-474; test: Cytotoxicity against human BT474 cells assessed as decrease in cell viability after 48 hrs by MTS assay; type: functional; conditions: BT-474, 48 h; outline: as §1
[5] = tested on: DU-145; test: Cytotoxicity against human DU145 cells assessed as decrease in cell viability after 48 hrs by MTS assay; type: functional; conditions: DU-145, 48 h; outline: as §1
[6] = tested on: MIA PaCa-2; test: Cytotoxicity against human MIAPaCa2 cells assessed as decrease in cell viability after 48 hrs by MTS assay; type: functional; conditions: MIA PaCa-2, 48 h; outline: as §1
[7] = tested on: BT-474; test: Induction of disintegration of human BT474 cancer stem cell spheroids at 7.5 uM after 3 days by microscopic method; type: functional, cell-based; outline: as §2
[8] = tested on: JIMT-1; test: Cytotoxicity against human JIMT1 cells assessed as decrease in cell viability after 48 hrs by MTS assay; type: functional; conditions: JIMT-1, 48 h; outline: as §1
[9] = tested on: BT-474; test: Cytotoxicity against human BT474 cancer stem cell spheroids assessed as cell viability at 20 uM after 3 days by MTS assay relative to control; conditions: BT-474, 72 h
[10] = tested on: BT-474; test: Cytotoxicity against human BT474 cancer stem cell spheroids assessed as decrease in cell viability at 2 to 10 uM after 3 days by MTS assay
[11] = Chemical stability of compound in aqueous DMSO solution at pH 2 to 3 at 30 uM after 1 week; type: physicochemical; conditions: buffer, pH 2, 168 h
Outline: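 Tested as the TFA salt at 30 µM in aqueous DMSO, pH 2-3, and held for at least one week.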

[12] = tested on: BT-474; test: Cytotoxicity against human BT474 cancer stem cell spheroids assessed as decrease in cell viability up to 20 uM after 3 days by MTS assay

CCCCCCCCCCCCCCCCOC[C@H](CO[C@@H]1O[C@H](CNCCCN)[C@@H](O)[C@H](O)[C@H]1N)OC
CC50 [1]: 13.5 µM
CC50 [2]: 12.5 µM
Activity [3]: inactive
CC50 [4]: > 20 µM
CC50 [5]: 16.5 µM
CC50 [6]: 18.5 µM
Activity [7]: Active
CC50 [8]: 13.5 µM
viability at 20 µM [9]: 0%

CCCCCCCCCCCCCCCCOC[C@@H](COC1O[C@H](CN)[C@@H](O)[C@H](O)[C@H]1N)OC (stereo not given in full)
Activity [10]: Active

CCCCCCCCCCCCCCCCOC[C@H](CO[C@@H]1O[C@H](CN)[C@@H](O)[C@H](O)[C@H]1NCCCN)OC
CC50 [1]: 17.5 µM
CC50 [2]: 14.5 µM
Activity [3]: inactive
CC50 [4]: > 20 µM
CC50 [5]: 18.5 µM
CC50 [6]: 14.5 µM
Activity [7]: Active
CC50 [8]: 12.5 µM
viability at 20 µM [9]: 0%

CCCCCCCCCCCCCCCCOC[C@H](CO[C@@H]1O[C@H](CNCCCCCCCCCCCCNC(=O)CCCc2ccc(N(CCCl)CCCl)cc2)[C@@H](O)[C@H](O)[C@H]1N)OC.O=C(O)C(F)(F)F.O=C(O)C(F)(F)F
CC50 [1]: 10.5 µM
CC50 [2]: > 20 µM
CC50 [4]: 13 µM
CC50 [5]: > 20 µM
CC50 [6]: > 20 µM
CC50 [8]: 16 µM
Stability [11]: Stable

CCCCCCCCCCCCCCN [TETRADECYLAMINE]
Activity [12]: inactive
CC50 [2]: 24 µM
Activity [3]: inactive
CC50 [5]: 16.5 µM
CC50 [6]: 18 µM
Activity [7]: inactive
CC50 [8]: 27 µM

CC[C@@H](C(=O)[C@@H](C)[C@@H](O)[C@H](C)[C@@H]1O[C@@H]([C@@H](CC)C(=O)O)CC[C@@H]1C)[C@H]1O[C@]2(C=C[C@@H](O)[C@]3(CC[C@@](C)([C@H]4CC[C@](O)(CC)[C@H](C)O4)O3)O2)[C@H](C)C[C@@H]1C
Activity [3]: Active
Activity [7]: inactive
